The subject of assay [1] is NG108-15. The experiment in a line: The compound was tested for efficacy against 5-Hydroxytryptamine 3 receptor by measuring [14C]guanidinium uptake on NG108-15 cells.; A = Agonist. It is filed as functional, cell-based. Conditions: filed as agonist. The gist of the method:
(§1)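 NG108-15 cells, grown 2 days, were washed in HEPES saline pH 7.4. They were exposed 10 min at 37 °C to buffer (135 mM NaCl, 10 mM guanidinium) with […] [14C]guanidinium, 1 mM 5-HT, […] and/or 8 drug concentrations. Cells were washed in ice-cold choline buffer, dissolved in NaOH and counted by scintillation. Assays run in triplicate.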

Assay [2] deals with T1, Serotonin 3 (5-HT3) receptor (Rattus norvegicus, UniProt P35563+Q9JJ16).
T1 sequence (P35563 whole entry): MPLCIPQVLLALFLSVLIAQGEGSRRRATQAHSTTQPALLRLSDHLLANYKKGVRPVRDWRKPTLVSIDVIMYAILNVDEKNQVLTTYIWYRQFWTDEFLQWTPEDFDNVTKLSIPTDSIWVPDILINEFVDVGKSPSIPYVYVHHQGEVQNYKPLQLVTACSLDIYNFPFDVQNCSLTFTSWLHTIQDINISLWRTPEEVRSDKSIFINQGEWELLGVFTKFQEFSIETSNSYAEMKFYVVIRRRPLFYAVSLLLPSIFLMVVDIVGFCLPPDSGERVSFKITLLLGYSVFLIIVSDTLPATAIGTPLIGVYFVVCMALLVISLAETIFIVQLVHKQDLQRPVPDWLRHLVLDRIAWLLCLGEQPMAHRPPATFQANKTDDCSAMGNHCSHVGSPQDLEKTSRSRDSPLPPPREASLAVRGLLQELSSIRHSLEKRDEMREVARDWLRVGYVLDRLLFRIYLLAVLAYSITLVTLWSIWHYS
T1 sequence (Q9JJ16 whole entry): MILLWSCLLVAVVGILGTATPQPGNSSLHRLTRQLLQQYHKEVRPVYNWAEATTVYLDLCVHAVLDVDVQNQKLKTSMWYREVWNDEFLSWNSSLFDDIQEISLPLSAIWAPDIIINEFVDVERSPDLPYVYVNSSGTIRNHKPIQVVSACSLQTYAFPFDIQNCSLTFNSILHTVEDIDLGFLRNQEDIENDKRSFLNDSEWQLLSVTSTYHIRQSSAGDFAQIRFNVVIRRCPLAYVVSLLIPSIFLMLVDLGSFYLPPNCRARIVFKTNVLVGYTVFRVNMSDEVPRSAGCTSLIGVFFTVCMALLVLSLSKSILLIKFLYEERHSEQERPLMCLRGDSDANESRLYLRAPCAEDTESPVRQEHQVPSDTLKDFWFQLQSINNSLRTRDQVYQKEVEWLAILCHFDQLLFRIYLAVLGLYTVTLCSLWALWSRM
Kind of assay: Binding affinity against 5-hydroxytryptamine 3 (5-HT3) receptor from rat cortical homogenate using [3H]zacopride as radioligand. The gist of the method: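 Male rat cortices, stored at -80 °C, were homogenized in ice-cold 25 mM Tris HCl pH 7.4 and spun at 50000g. Membranes were preincubated 10 min at 37 °C, washed, and resuspended with 10 µM pargyline (10 mg tissue/sample). They were incubated with 0.4 nM (final) [3H]zacopride for 30 min at 25 °C, filtered through PEI-treated GF/B and counted. IC50 came from dose-inhibition curves, mean ± SEM of three determinations.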

Assay [3] concerns the target Serotonin 3 (5-HT3) receptor. The experiment in a line: Effective concentration against 5-Hydroxytryptamine 3 receptor by measuring [14C]guanidinium uptake on NG108-15 cells. Type of assay: functional, cell-based.
Assay [4] has as its system NG108-15. The experiment in a line: The compound was tested for efficacy against 5-Hydroxytryptamine 3 receptor by measuring [14C]guanidinium uptake on NG108-15 cells; PA=Partial agonist. Type of assay: functional, cell-based. Conditions: filed as partial agonist. The gist of the method: as §1

The term IC50 denotes the concentration at which inhibition is half-maximal. Low readings indicate greater potency, high ones weaker potency. The term EC50 denotes the concentration giving half of the maximal effect.

Take `Cc1cccc2nc(N3CCN(Cc4ccccc4)CC3)c3cccn3c12`: the Efficacy result with NG108-15 [1] is “Agonist”. Besides, the IC50 in assay [2] worked out at 8.8 nM. Further, in assay [3], the concentration for a half-maximal effect (EC50) worked out at 12 nM.

For `O=C(O)CN1CCN(c2nc3cccc(F)c3n3cccc23)CC1`, in assay [2], the half-inhibitory concentration (IC50) was 920 nM. That is a sub-micromolar value.

In the case of `Fc1cccc2nc(N3CCN(CC4N=NN=N4)CC3)c3cccn3c12`, the IC50 in assay [2] was determined as 690 nM.

With `CN1CCN(c2nc3ccccc3c3ccnn23)CC1`, the Efficacy entry in the assay with NG108-15 [1] was “Agonist”. Further, the 50% inhibitory concentration (IC50) in assay [2] was 1.6 nM. This compound had a half-maximal effective concentration (EC50) in assay [3] of 2.7 nM.

Take `Fc1ccc2c(c1)nc(N1CCN(Cc3cccs3)CC1)c1cccn12`: the IC50 in assay [2] was 12 nM.

With `CN1CCN(c2nc3cc(OCc4ccccc4)ccc3n3cccc23)CC1`, the IC50 in assay [2] turned out to be 225 nM.

`CN1CCN(c2nc3ccccc3n3ccnc23)CC1`: the Efficacy result with NG108-15 [1] was “Agonist”. This compound had an IC50 in assay [2] of 3.8 nM. Also, a half-maximal response in assay [3] (EC50) required 15 nM.

Regarding `CN1[C@@H]2CC[C@H]1C[C@@H](OC(=O)c1cc(Cl)cc(Cl)c1)C2` [BEMESETRON], the IC50 in assay [2] was 97 nM.

As for `CN1CCN(c2nc3cc(Cl)c(Cl)cc3n3cccc23)CC1`, in assay [2], the 50% inhibitory concentration (IC50) was found to be 97 nM. This lies in the double-digit nanomolar range.

With `Cc1ccc2c(c1)nc(N1CCN(Cc3ccccc3)CC1)c1cccn12`, the IC50 in assay [2] stood at 24 nM. Against the preceding compound, the IC50 is about 4-fold lower.

`Fc1ccc2c(c1)nc(N1CCN(Cc3ccco3)CC1)c1cccn12` registered a 50% inhibitory concentration (IC50) in assay [2] of 11 nM. This compound also registered an EC50 in assay [3] of 6.6 nM. Further, the Efficacy result with NG108-15 [4] is “Partial agonist”.

`c1csc(CN2CCN(c3nc4ccccc4n4cccc34)CC2)c1` had an IC50 in assay [2] of 22 nM. This counts as double-digit nanomolar.

For `CN1CCN(c2nc3cc(C#N)ccc3n3cccc23)CC1`, in assay [2], the IC50 amounted to 104 nM.

In assay [2], `CN1CCN(c2nccn3cccc23)CC1` returned an IC50 of 1930 nM.

Regarding `CN1CCN(c2nc3cc(O)ccc3n3cccc23)CC1`, in the assay on NG108-15 [1], the Efficacy result was “Agonist”. In addition, the concentration for half-maximal inhibition (IC50) in assay [2] is 0.67 nM. In assay [3], this compound displayed a 50% effective concentration (EC50) of 1.6 nM.

Compound `Cc1cc2nc(N3CCNCC3)c3cccn3c2cc1C` displayed an IC50 in assay [2] of 113 nM.

With `Fc1cccc2nc(N3CCN(Cc4cccs4)CC3)c3cccn3c12`, the half-inhibitory concentration (IC50) in assay [2] was 60 nM.

In assay [2], `Cc1ccc2c(c1)nc(N1CCNCC1)c1cccn12` displayed a 50% inhibitory concentration (IC50) of 16.4 nM. This IC50 is about 3.7-fold lower than that of the compound before.

`Cc1cc2nc(N3CCN(C)CC3)c3cccn3c2cc1C` came in with an IC50 in assay [2] of 30 nM.

As for `Fc1ccc2c(c1)nc(N1CCN(Cc3ccc(Br)o3)CC1)c1cccn12`, the IC50 in assay [2] was 148 nM.

Compound `CN1CCN(c2nc3cccnc3n3ccnc23)CC1` yielded an IC50 in assay [2] of 6.6 nM.

As for `Clc1cc2nc(N3CCN(Cc4ccccc4)CC3)c3cccn3c2cc1Cl`, the IC50 in assay [2] was found to be 118 nM.

In turn, `Fc1ccc2c(c1)nc(N1CCN(Cc3ccccc3)CC1)c1cccn12` came in with an IC50 in assay [2] of 13 nM. Moreover, the midpoint of the response in assay [3], the EC50, lay at 4.2 nM. Also, the Efficacy result in the assay with NG108-15 [4] was “Partial agonist”.

In assay [2], `CN1CCN(C2=NC=CN3CCN=C23)CC1` had an IC50 of 3650 nM.

For `Cc1cccc2nc(N3CCN(Cc4ccc(Br)s4)CC3)c3cccn3c12`, in assay [2], the IC50 came out at 104 nM.

For `CN1CCN(c2nc3cc(F)ccc3n3cccc23)CC1`, in the assay with NG108-15 [1], the Efficacy result is “Agonist”. In assay [3], this compound yielded a concentration for a half-maximal effect (EC50) of 3 nM.

`OCCN1CCN(c2nc3cccnc3n3ccnc23)CC1` displayed an IC50 in assay [2] of 38 nM.

`c1cnc2nc(N3CCNCC3)c3cccn3c2c1` displayed a half-inhibitory concentration (IC50) in assay [2] of 3.1 nM.

As to `CN1CCN(c2nc3cc(F)ccc3n3ccnc23)CC1`, the Efficacy result with NG108-15 [1] is “Agonist”. Besides, the 50% inhibitory concentration (IC50) in assay [2] was determined as 5.2 nM. Besides, in assay [3], a half-maximal effect (EC50) was put at 7.2 nM.

With `c1ccc(CN2CCN(c3nc4cccnc4n4cccc34)CC2)cc1`, the half-inhibitory concentration (IC50) in assay [2] turned out to be 2.3 nM. Besides, the EC50 in assay [3] was 32 nM. Moreover, the Efficacy entry with NG108-15 [4] is “Partial agonist”.

As to `Cc1cc2nc(N3CCN(Cc4ccccc4)CC3)c3cccn3c2cc1C`, the 50% inhibitory concentration (IC50) in assay [2] stood at 44 nM.

In the case of `OCCN1CCN(c2nc3cc(F)ccc3n3cccc23)CC1`, the Efficacy result in the assay on NG108-15 [1] is “Agonist”. In assay [2], the IC50 turned out to be 2.6 nM. The same compound displayed a 50% effective concentration (EC50) in assay [3] of 2.4 nM.

Values taken from ChEMBL document CHEMBL1132449, “Pyrroloquinoxaline derivatives as high-affinity and selective 5-HT(3) receptor agonists: synthesis, further structure-activity relationships, and biological studies” (J Med Chem, 1999).
